Calls of active or inactive are those of the source. The calls are words filed in the database; no cut-off is given here.
Key:
[1] = biological target: Dual specificity protein kinase TTK (Homo sapiens) (UniProt P33981); assay: Inhibition of human TTK assessed as remaining activity at 1 uM in presence of 32ATP relative to control
Summary of the method: (§1)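 Express panel of 52 purified human kinases run in vitro. Kinase activity was measured directly by a radioactive filter-binding assay with ³²ATP, at ATP levels at or below each kinase's calculated Km for ATP. The compound was tested at 1 μM. Each assay was run in duplicate, and activity is given as the mean percentage (with S.D.) of activity without inhibitor.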

[2] = biological target: T1, cAMP-dependent protein kinase (PKA) (Homo sapiens) (UniProt P22694+P17612+P22612); assay: Inhibition of human PKA assessed as remaining activity at 1 uM in presence of 32ATP relative to control; assay type: protein assay; summary of the method: as §1
[3] = biological target: Tyrosine-protein kinase BTK (Homo sapiens) (UniProt Q06187); assay: Inhibition of human BTK assessed as remaining activity at 1 uM in presence of 32ATP relative to control
Tyrosine-protein kinase BTK (Homo sapiens), sequence (Q06187 whole entry): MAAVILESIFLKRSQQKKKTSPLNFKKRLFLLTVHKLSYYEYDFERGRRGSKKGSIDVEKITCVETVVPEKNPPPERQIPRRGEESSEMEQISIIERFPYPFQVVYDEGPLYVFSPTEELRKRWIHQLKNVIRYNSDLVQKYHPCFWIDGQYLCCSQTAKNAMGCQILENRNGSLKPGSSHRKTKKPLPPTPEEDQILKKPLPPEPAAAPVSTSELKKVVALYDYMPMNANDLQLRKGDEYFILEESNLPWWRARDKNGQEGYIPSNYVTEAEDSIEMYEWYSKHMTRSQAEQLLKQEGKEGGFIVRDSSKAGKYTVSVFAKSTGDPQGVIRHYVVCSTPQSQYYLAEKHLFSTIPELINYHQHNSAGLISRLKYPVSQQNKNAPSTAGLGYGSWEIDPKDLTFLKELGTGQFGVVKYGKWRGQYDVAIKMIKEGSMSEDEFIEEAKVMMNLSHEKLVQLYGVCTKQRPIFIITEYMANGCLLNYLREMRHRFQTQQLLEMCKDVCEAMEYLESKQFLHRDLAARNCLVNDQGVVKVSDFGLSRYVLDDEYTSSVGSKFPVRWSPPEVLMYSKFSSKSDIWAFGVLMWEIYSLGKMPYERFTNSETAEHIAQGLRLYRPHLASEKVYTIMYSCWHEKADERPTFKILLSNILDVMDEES
Summary of the method: (§2)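 Express screen of 52 purified human kinases run as a radioactive filter-binding assay with 32ATP, at 1 μM inhibitor. ATP was at or below each kinase's calculated Km. Activity is given as percent of the activity without inhibitor. Run in duplicate; mean with S.D.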

Homo sapiens = organism: Homo sapiens; assay: Inhibition of human VEGFR assessed as remaining activity at 1 uM in presence of 32ATP relative to control; summary of the method: as §1
[4] = biological target: Serine/threonine-protein kinase D1 (Homo sapiens) (UniProt Q15139); assay: Inhibition of human PKD1 assessed as remaining activity at 1 uM in presence of 32ATP relative to control; summary of the method: as §1
Serine/threonine-protein kinase D1 (Homo sapiens), sequence (Q15139 whole entry): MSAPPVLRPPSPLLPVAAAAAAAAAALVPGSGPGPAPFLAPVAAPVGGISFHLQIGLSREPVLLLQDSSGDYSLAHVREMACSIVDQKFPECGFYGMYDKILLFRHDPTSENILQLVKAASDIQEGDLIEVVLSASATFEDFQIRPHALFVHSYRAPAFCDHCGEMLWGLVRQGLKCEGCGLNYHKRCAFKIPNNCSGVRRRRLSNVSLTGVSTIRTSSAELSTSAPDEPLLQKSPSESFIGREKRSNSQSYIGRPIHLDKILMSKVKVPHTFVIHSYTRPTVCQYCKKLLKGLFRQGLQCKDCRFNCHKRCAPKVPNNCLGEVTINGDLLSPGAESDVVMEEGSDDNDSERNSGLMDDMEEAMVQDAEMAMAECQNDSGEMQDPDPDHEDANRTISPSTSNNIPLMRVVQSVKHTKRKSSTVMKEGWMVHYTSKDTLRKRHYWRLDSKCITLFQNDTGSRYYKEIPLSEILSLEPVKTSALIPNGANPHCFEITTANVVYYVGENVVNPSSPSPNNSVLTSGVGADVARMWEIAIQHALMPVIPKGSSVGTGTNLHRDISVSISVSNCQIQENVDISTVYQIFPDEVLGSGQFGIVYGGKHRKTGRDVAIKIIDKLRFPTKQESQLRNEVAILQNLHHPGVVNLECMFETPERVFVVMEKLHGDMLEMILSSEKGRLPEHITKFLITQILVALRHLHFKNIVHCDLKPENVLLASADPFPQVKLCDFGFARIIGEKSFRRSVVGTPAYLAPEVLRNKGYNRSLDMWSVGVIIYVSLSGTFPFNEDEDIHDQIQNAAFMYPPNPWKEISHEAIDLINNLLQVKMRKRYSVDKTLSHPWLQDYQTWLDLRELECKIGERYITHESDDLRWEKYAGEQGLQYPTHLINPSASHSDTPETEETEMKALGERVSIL

[5] = biological target: Eukaryotic elongation factor 2 kinase (Homo sapiens) (UniProt O00418); assay: Inhibition of human EF2K assessed as remaining activity at 1 uM in presence of 32ATP relative to control; summary of the method: as §2
Eukaryotic elongation factor 2 kinase (Homo sapiens), sequence (O00418 whole entry): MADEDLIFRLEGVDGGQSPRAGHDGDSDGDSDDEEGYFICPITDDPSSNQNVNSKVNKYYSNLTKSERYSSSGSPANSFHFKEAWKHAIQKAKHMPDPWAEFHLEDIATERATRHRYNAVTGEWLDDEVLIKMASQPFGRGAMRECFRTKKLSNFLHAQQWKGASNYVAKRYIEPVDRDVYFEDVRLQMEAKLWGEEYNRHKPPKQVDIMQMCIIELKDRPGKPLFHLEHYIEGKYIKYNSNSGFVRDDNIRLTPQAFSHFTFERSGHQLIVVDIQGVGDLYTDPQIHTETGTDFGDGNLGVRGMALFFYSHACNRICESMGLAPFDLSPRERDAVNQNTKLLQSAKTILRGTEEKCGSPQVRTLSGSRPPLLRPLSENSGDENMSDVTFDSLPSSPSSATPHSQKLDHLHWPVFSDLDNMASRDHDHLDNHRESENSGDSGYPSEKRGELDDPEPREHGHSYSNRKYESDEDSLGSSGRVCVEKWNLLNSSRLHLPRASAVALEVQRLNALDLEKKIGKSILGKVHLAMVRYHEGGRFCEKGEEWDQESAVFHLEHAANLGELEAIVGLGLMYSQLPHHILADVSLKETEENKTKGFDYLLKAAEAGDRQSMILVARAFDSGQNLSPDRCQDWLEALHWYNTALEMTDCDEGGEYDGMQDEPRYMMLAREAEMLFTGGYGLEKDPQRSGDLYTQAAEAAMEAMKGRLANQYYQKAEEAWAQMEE

[6] = biological target: Dual specificity tyrosine-phosphorylation-regulated kinase 1A (Homo sapiens) (UniProt Q13627); assay: Inhibition of human DYRK1A assessed as remaining activity at 1 uM in presence of 32ATP relative to control; summary of the method: as §2
[7] = biological target: Mu-type opioid receptor (Rattus norvegicus) (UniProt P33535); assay: Inhibition of HA-tagged rat MOPr in HEK293 cells assessed as reduction in DAMGO induced MOPr internalization level at 30 uM preincubated for 30 mins by confocal microscopy analysis; assay type: functional, cell-based
Mu-type opioid receptor (Rattus norvegicus), sequence (P33535 whole entry, the tested form may be a part): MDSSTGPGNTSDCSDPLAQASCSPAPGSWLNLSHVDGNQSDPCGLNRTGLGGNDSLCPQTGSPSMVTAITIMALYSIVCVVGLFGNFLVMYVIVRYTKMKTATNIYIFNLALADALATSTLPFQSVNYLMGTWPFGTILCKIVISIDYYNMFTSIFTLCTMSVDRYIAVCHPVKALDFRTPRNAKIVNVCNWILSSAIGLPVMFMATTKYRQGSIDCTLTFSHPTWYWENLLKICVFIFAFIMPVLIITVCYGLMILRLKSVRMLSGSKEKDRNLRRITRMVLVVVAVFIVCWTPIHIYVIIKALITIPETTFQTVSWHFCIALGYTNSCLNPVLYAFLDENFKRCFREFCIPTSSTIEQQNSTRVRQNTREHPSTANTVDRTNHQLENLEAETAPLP
Summary of the method: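 HA-MOPr HEK 293 cells were prelabeled with anti-HA at 4°C for 1 h, then given inhibitor (30 μM) 30 min at 37°C and DAMGO 10 μM. Cells were stained with a fluorescein secondary and Hoechst and imaged by confocal microscopy (63× oil); repeated 3 times.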

[8] = biological target: RAC-alpha serine/threonine-protein kinase (Homo sapiens) (UniProt P31749); assay: Inhibition of human PKBa assessed as remaining activity at 1 uM in presence of 32ATP relative to control; summary of the method: as §1
[9] = biological target: Glycogen synthase kinase-3 beta (Homo sapiens) (UniProt P49841); assay: Inhibition of human GSK3b assessed as remaining activity at 1 uM in presence of 32ATP relative to control; summary of the method: as §1
[10] = biological target: High affinity nerve growth factor receptor (Homo sapiens) (UniProt P04629); assay: Inhibition of human TrkA assessed as remaining activity at 1 uM in presence of 32ATP relative to control; summary of the method: as §1
[11] = biological target: T1, cAMP-dependent protein kinase (PKA) (Homo sapiens); assay: Inhibition of PKA (unknown origin) at 1 uM in presence of 32ATP relative to control; assay type: protein assay; summary of the method: as §2
[12] = biological target: G protein-coupled receptor kinase 5 (Bos taurus) (UniProt P43249); assay: Inhibition of C-terminal truncations tagged bovine GRK5 at 125 uM in the presence of ATP
G protein-coupled receptor kinase 5 (Bos taurus), sequence (P43249 whole entry, the tested form may be a part): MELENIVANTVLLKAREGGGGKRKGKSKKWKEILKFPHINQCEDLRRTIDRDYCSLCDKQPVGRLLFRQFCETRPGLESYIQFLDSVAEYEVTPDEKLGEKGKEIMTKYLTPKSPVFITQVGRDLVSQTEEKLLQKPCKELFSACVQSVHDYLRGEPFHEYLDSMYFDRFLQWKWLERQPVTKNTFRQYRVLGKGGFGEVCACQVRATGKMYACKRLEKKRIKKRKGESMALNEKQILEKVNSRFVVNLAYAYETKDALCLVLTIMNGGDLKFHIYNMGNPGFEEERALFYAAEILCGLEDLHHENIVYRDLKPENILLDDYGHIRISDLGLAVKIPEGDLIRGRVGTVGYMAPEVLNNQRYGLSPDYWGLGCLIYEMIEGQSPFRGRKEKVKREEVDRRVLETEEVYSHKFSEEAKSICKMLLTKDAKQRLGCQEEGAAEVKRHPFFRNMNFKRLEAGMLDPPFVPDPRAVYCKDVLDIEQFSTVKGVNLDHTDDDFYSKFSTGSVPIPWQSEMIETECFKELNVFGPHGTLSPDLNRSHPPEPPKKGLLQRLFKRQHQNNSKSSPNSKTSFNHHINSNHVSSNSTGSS

[13] = biological target: Mitogen-activated protein kinase 1 (Homo sapiens) (UniProt P28482); assay: Inhibition of human ERK2 assessed as remaining activity at 1 uM in presence of 32ATP relative to control; summary of the method: as §1
Mitogen-activated protein kinase 1 (Homo sapiens), sequence (P28482 whole entry): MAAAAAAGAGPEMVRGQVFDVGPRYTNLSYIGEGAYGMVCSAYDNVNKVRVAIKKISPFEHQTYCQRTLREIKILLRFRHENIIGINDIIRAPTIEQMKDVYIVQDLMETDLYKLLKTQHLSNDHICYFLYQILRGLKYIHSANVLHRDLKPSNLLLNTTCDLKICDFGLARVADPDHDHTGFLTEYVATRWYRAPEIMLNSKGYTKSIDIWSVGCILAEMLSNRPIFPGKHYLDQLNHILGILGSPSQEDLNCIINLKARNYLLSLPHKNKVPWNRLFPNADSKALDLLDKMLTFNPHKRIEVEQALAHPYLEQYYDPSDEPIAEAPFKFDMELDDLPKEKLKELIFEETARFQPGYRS

[14] = biological target: Mu-type opioid receptor (Rattus norvegicus) (UniProt P33535); assay: Inhibition of HA-tagged rat MOPr in HEK293 cells assessed as prevention in DAMGO induced MOPr phosphorylation at Thr370 level at 30 uM preincubated for 30 mins by western blot analysis; assay type: functional, cell-based
[15] = biological target: Serine/threonine-protein kinase PLK1 (Homo sapiens) (UniProt P53350); assay: Inhibition of human PLK1 assessed as remaining activity at 1 uM in presence of 32ATP relative to control; summary of the method: as §1
[16] = biological target: Myosin light chain kinase, smooth muscle (Homo sapiens) (UniProt Q15746); assay: Inhibition of human SmMLCK assessed as remaining activity at 1 uM in presence of 32ATP relative to control; summary of the method: as §1
[17] = biological target: Serine/threonine-protein kinase Sgk1 (Homo sapiens) (UniProt O00141); assay: Inhibition of human SGK1 at 1 uM in presence of 32ATP relative to control; summary of the method: as §1
[18] = biological target: Proto-oncogene tyrosine-protein kinase Src (Homo sapiens) (UniProt P12931); assay: Inhibition of human Src assessed as remaining activity at 1 uM in presence of 32ATP relative to control; summary of the method: as §1
[19] = biological target: Mu-type opioid receptor (Rattus norvegicus) (UniProt P33535); assay: Inhibition of HA-tagged rat MOPr stably expressing in HEK293 cells assessed as increase in ERK1/2 phosphorylation level at 30 uM preincubated for 30 mins by westernblot analysis; assay type: functional, cell-based
Summary of the method: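 HEK 293 cells stably expressing HA-tagged rat MOPr were grown to 90% confluence and serum-starved 24 h. Inhibitor was added for 30 min, then DAMGO 10 μM for 5 min. pERK1/2 was measured by Western blot with ECL detection. Densitometry was done in duplicate, normalized to total ERK1/2 and expressed as % of maximal DAMGO response; n = 4.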

[20] = biological target: Mu-type opioid receptor (Rattus norvegicus) (UniProt P33535); assay: Inhibition of MOPr desensitization in wistar rat LC neuron cells assessed as reduction in the Met-Enk induced desensitization at 30 uM incubated for 15 mins before in the presence of SP600125; assay type: functional, cell-based
[21] = biological target: Serine/threonine-protein kinase PAK 4 (Homo sapiens) (UniProt O96013); assay: Inhibition of human PAK4 assessed as remaining activity at 1 uM in presence of 32ATP relative to control; summary of the method: as §1
Serine/threonine-protein kinase PAK 4 (Homo sapiens), sequence (O96013 whole entry, looked up): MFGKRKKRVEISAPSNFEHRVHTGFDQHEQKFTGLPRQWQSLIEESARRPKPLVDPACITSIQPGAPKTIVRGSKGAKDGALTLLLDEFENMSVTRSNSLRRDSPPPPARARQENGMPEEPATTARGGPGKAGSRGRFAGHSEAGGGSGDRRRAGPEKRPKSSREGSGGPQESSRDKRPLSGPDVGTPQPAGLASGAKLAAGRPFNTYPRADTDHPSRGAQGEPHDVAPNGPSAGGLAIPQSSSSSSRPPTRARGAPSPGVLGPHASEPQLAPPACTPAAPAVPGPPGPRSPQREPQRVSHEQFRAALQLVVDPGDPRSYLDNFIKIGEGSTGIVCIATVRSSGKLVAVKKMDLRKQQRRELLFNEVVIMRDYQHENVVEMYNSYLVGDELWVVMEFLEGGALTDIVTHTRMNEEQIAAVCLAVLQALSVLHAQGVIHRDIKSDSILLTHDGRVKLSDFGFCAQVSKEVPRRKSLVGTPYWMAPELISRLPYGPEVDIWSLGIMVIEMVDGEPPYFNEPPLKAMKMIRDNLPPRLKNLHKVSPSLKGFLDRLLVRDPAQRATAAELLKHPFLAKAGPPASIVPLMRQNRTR

[22] = biological target: Beta-adrenergic receptor kinase 1 (Homo sapiens) (UniProt P25098); assay: Inhibition of human GRK2 at 1 uM relative to control
Beta-adrenergic receptor kinase 1 (Homo sapiens), sequence (P25098 whole entry): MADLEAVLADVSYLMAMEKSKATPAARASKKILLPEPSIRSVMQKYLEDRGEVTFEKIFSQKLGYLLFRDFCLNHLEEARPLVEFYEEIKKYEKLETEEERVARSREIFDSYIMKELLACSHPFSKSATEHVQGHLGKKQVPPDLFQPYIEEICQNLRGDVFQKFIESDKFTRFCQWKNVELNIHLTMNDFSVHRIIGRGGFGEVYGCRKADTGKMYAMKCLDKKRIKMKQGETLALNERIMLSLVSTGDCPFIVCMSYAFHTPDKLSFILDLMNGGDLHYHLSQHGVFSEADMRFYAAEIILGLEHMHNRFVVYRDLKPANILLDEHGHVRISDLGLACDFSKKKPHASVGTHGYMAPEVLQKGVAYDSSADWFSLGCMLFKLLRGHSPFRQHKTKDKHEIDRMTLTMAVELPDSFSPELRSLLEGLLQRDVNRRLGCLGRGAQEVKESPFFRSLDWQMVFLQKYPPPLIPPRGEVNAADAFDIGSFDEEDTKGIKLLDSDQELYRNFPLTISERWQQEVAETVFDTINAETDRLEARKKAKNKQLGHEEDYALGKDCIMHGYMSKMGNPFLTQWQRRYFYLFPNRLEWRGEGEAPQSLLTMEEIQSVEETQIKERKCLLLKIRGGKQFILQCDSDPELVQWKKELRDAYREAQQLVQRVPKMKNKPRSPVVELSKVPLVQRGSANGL

[23] = biological target: Mu-type opioid receptor (Rattus norvegicus) (UniProt P33535); assay: Inhibition of HA-tagged rat MOPr stably expressing in HEK293 cells assessed as increase in DAMGO-induced Elk1 phosphorylation level at 30 uM preincubated for 30 mins by westernblot analysis; assay type: functional, cell-based
Summary of the method: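 HA-MOPr HEK 293 cells were serum-starved 24 h and pretreated with inhibitor (30 μM) for 30 min, then given DAMGO 10 μM for 5 min.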

[24] = biological target: Mu-type opioid receptor (Rattus norvegicus) (UniProt P33535); assay: Inhibition of MOPr desensitization in wistar rat LC neuron cells assessed as reduction in the DAMGO induced desensitization at 3 to 100 uM incubated for 15 mins before; assay type: functional, cell-based; details: dose 3-100 µM
Summary of the method: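 Rat LC neurons (Wistar, 5–8 weeks) were recorded by whole-cell patch clamp. DAMGO 10 μM was superfused for 12 min to desensitize, then the maximal morphine 30 μM response was measured at plateau. Inhibitor was superfused beforehand; n = 4; ANOVA.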

[25] = biological target: Mu-type opioid receptor (Rattus norvegicus) (UniProt P33535); assay: Inhibition of MOPr desensitization in wistar rat LC neuron cells assessed as Met-Enk response at 3 uM incubated for 15 mins relative to control

Cn1c(CNc2cccc(C(=O)NCc3ccccc3C(F)(F)F)c2)nnc1-c1ccncc1
Activity [1]: 89%
Activity [2]: 95%
Activity [3]: 72%
Activity (Homo sapiens): 79%
Activity [4]: 65%
Activity [5]: 103%
Activity [6]: 112%
inhibition [7]: Active
Activity [8]: 83%
Activity [9]: 85%
Activity [10]: 106%
inhibition [11]: < 20%
inhibition [12]: inactive
Activity [13]: 81%
inhibition [14]: Active
Activity [15]: 106%
Activity [16]: 89%
inhibition [17]: 69%
Activity [18]: 104%
inhibition [19]: Active
inhibition [20]: inactive
Activity [21]: 101%
inhibition [22]: > 90%
inhibition [23]: inactive
inhibition [24]: Active
Met-Enk (600 nM) response, % of initial [25]: 94%
